# Assay results of several laboratories.
# Lines come from different studies, so protocols differ.
# Target: Dual specificity protein kinase CLK3 (CLK3, Homo sapiens, UniProt P49761)
# Technique: competition with immobilised ligand
Structure (SMILES),assay,conditions,remaining binding
O=C(NCC1CCOCC1)c1n[nH]cc1NC(=O)c1c(F)cccc1F,binding,1 µM,64%
CO[C@@H](C)c1c(Nc2ccc([C@@H](N(C)C(=O)C3CCS(=O)(=O)CC3)C(F)(F)F)cc2)cnc2cc(Cl)nn12,cell-free assay,1 µM,87%
FC(F)(F)Oc1cccc(-c2cnc3ccc(-c4ccncc4)nn23)c1,cell-free assay,5 µM,8.1%
C=CC(=O)N1CCC(C(=O)NCC(=O)N2CCN(c3nc(-c4cnc(N)nc4C(F)F)nc(N4CCOCC4)n3)CC2)CC1,binding,1 µM,97%
COc1cnc(Nc2cccc(S(N)(=O)=O)c2)nc1N1CCN(c2ccccc2)CC1,binding,1 µM,97%
O=C1CCc2cc(Nc3cc(OC4CCOCC4)c([N+](=O)[O-])cc3Cl)ccc2N1,cell-free assay,1 µM,100%
CNC(=O)[C@@H]1CC[C@@H](n2c(-c3ccc4cnccc4c3)nc3ccc(C(=O)NCc4cccc(C(N)=O)c4)cc32)C1,binding,1 µM,100%
COc1ncc2cc3ccccc3nc2c1C#N,cell-free assay,5 µM,94%
O=C(NCCCN1CCOCC1)c1ccc(Nc2ncc(Cl)c(-c3ccc(Cl)s3)n2)cc1,binding,1 µM,37%
CN(C(=O)c1ccccc1)c1cc(N(C)c2ccc3c(c2)CCc2ccc(C(=O)NCCN4CCOCC4)cc2C3=O)ccc1F,cell-free assay,1 µM,100%
Cc1cnc(Nc2ccc(C(=O)N3CCC(N4CCCC4)CC3)cc2)nc1-c1cc2ccccc2s1,binding,1 µM,7%
CCN1CCN(Cc2ccc(C(=O)Nc3ccc(C)c(Oc4ccc5c(c4)CC(=O)N5)c3)cc2C(F)(F)F)CC1,binding,1 µM,100%
O=C(c1ccc(Nc2ncc(Cl)c(-c3cc4ccccc4s3)n2)cc1)N1CCC(N2CCCC2)CC1,binding,1 µM,7.4%
Nc1c(C(=O)NCc2ccc(C(=O)NCCCC3CCCCC3)cc2)cnn1-c1ccccc1,cell-free assay,0.1 µM,95%
